Legend:
[1] = Plasma protein binding in rat at 20 uM after 1 hr by HPLC analysis; assay type: ADME, cell-free; details: read-out: PPB (converted)
In short: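 20 μM compound in rat plasma, 37 °C for 1 h. Free fraction separated by 30 kDa MWCO centrifugal ultrafiltration and quantified by HPLC with fluorescence detection against external calibration standards.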

[2] = Drug excretion in Sprague-Dawley rat urine after 6 hrs; assay type: ADME
In short: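 Test agent (1 mL, 2 mM in PBS) given by tail vein to conscious restrained rats in metabolic cages, urine collected at 2, 4 and 6 h with cage washes; or to rats anesthetized with Inactin 100 mg/kg ip, tracheotomized, kept on 37 °C pad, with bladder urine drawn at 6 h. Urine level by HPLC with fluorescence detection against external standards; %ID from mass balance; mean ± SEM, n=3-6.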

[3] = tested on: Rattus norvegicus; test: Plasma clearance in Sprague-Dawley rat in presence of 70 mg/kg probenecid administered 10 mins prior to compound treatment; details: in vivo
[4] = Stability of the compound assessed as drug degradation by HPLC analysis; assay type: physicochemical
[5] = Terminal half life in Sprague-Dawley rat plasma […]; assay type: ADME, organism-based; details: read-out: beta t1/2
In short: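 Male Sprague Dawley rats (330-380 g), Inactin ip, tracheotomized, with femoral vein dosing and femoral artery sampling catheters. Dose was 1 mL of 2 mM agent; about 200 μL blood taken at 0-120 min (10 points). Plasma measured by HPLC with fluorescence detection against external standards. Terminal-phase half-life from two-compartment modeling; mean ± SEM, n=4-8.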

[6] = species on record: Mus musculus; test: Drug uptake in mouse bladder at 300 uL after 60 mins by real-time fluorescence analysis; details: in vivo, 1 h

Structure (SMILES) | fraction unbound at 1 h, 20 µM [1] | urinary excretion (% of injected dose) at 6 h [2] [% ID] | CL [3] | Stability [4] | half-life [5] [min] | Drug uptake [6]
Nc1nc(C(=O)NCCO)c(N)nc1C(=O)NCCO | 0.88 | – | – | – | – | –
Nc1nc(C(=O)NCC(O)CO)c(N)nc1C(=O)NCC(O)CO (stereo not given) | 0.98 | 61 | – | – | – | –
Nc1nc(C(=O)N[C@@H](CO)C(=O)O)c(N)nc1C(=O)N[C@@H](CO)C(=O)O | 1 | 82 | Not Active | Stable | 36 | –
Nc1nc(C(=O)N[C@H](CC(=O)O)C(=O)O)c(N)nc1C(=O)N[C@H](CC(=O)O)C(=O)O | 1 | 61 | – | – | – | –
CCCNc1nc(C(=O)N[C@H](CO)C(=O)O)c(NCCC)nc1C(=O)N[C@H](CO)C(=O)O | 0.26 | – | – | – | – | –
NC(=O)c1nc(NC[C@H](O)CO)c(C(N)=O)nc1NC[C@H](O)CO | 0.85 | 25 | – | – | – | –
O=C(NCC(O)CO)c1nc(NC[C@H](O)CO)c(C(=O)NCC(O)CO)nc1NC[C@H](O)CO (stereo not given in full) | 0.94 | 88 | Active | Stable | 19 | Active
O=C(NCC(O)CO)c1nc(NC[C@@H](O)CO)c(C(=O)NCC(O)CO)nc1NC[C@@H](O)CO (stereo not given in full) | 0.96 | 87 | – | – | – | –
O=C(N[C@H](CO)C(=O)O)c1nc(NC[C@H](O)CO)c(C(=O)N[C@H](CO)C(=O)O)nc1NC[C@H](O)CO | 1 | 85 | Active | Stable | 20 | –
CNC(=O)c1c(I)c(NC(C)=O)c(I)c(C(=O)O)c1I [IOTHALAMIC ACID] | 0.9 | 80 | Active | – | 32 | –
Nc1nc(C(=O)N[C@H](CO)C(=O)O)c(N)nc1C(=O)N[C@H](CO)C(=O)O [RELMAPIRAZIN] | 1 | 90 | Active | Stable | 29 | –
